Measurements reported in the M2OR odorant receptor database.

Key:
Details in all cases: stereoisomer not certain
OR10A3 (Homo sapiens) = target: T1, OR10A3 (Homo sapiens) (UniProt P58181)
T1 sequence (whole entry): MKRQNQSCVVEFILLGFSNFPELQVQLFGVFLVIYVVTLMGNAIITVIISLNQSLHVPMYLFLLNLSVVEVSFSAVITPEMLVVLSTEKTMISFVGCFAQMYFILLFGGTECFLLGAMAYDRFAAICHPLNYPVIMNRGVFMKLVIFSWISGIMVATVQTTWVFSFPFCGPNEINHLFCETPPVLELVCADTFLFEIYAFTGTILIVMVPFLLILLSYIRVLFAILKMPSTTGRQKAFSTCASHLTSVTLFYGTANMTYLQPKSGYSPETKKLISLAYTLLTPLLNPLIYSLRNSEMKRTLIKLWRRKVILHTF
Outline: (§1)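 Transient luciferase assays in mammalian cell lines were common, though methods varied by source. The values come from published papers and their supplementary material, with extra details from the original authors when needed. Responsive refers to a measured signal the original authors judged statistically different from baseline, and non-responsive (inactive) to the remainder.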

OR10A4 (Homo sapiens) = target: T2, OR10A4 (Homo sapiens) (UniProt Q9H209)
T2 sequence (whole entry): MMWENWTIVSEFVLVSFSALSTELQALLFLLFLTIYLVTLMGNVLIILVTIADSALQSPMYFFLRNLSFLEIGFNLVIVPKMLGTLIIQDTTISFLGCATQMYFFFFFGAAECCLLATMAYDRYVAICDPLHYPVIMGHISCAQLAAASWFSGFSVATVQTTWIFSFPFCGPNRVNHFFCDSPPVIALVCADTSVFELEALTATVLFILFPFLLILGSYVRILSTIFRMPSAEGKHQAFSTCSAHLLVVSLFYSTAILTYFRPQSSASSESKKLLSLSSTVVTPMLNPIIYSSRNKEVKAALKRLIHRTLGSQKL
Outline: as §1

OR10A5 (Homo sapiens) = target: T3, OR10A5 (Homo sapiens) (UniProt Q9H207)
T3 sequence (whole entry): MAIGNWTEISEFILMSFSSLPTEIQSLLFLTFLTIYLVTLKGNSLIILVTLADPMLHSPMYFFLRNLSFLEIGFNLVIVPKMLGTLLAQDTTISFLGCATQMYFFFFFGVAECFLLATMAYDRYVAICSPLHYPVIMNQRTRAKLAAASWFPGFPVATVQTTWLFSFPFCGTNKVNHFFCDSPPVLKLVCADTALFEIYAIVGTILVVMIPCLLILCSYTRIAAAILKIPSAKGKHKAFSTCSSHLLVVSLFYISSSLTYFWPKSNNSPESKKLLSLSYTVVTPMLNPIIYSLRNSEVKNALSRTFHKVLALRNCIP
Outline: as §1

OR10A6 (Homo sapiens) = target: T4, OR10A6 (Homo sapiens) (UniProt Q8NH74)
T4 sequence (whole entry): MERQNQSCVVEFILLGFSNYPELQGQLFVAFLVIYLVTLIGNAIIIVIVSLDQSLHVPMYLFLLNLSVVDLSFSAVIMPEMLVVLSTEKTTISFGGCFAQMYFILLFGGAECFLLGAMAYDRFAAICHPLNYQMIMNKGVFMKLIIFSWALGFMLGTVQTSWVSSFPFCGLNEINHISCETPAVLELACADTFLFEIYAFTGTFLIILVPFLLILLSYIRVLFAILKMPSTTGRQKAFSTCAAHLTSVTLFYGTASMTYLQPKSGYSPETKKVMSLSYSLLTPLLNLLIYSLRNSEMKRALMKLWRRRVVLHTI
Outline: as §1

OR10A7 (Homo sapiens) = target: T5, OR10A7 (Homo sapiens) (UniProt Q8NGE5)
T5 sequence (whole entry): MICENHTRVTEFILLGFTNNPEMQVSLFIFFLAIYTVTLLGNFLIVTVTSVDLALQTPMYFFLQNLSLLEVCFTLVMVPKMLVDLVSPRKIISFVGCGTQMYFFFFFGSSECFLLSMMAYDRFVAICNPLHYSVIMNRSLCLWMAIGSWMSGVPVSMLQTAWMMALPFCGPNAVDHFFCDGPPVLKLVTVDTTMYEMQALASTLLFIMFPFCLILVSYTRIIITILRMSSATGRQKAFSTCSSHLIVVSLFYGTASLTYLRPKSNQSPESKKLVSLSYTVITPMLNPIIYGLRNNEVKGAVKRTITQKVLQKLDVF
Outline: as §1

OR10AD1 (Homo sapiens) = target: T6, OR10AD1 (Homo sapiens) (UniProt Q8NGE0)
T6 sequence (whole entry): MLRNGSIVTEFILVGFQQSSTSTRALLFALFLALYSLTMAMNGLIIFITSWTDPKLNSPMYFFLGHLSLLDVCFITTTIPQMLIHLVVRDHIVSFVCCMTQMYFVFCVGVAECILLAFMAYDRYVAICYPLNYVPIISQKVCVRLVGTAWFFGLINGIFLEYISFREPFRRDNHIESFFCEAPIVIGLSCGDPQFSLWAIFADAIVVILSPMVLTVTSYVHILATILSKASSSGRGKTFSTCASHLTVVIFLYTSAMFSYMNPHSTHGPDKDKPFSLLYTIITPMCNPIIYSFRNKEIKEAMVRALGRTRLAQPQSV
Outline: as §1

OR10AG1 (Homo sapiens) = target: T7, OR10AG1 (Homo sapiens) (UniProt Q8NH19)
T7 sequence (whole entry): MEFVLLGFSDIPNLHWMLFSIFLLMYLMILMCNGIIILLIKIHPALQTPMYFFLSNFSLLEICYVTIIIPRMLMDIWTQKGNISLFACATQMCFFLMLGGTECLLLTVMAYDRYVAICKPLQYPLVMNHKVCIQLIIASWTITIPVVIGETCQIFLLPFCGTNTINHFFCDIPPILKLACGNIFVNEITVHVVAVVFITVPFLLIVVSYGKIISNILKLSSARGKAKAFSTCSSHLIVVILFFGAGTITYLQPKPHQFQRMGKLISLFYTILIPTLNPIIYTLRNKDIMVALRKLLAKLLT
Outline: as §1

OR10C1 (Homo sapiens) = target: T8, OR10C1 (Homo sapiens) (UniProt Q96KK4)
T8 sequence (whole entry): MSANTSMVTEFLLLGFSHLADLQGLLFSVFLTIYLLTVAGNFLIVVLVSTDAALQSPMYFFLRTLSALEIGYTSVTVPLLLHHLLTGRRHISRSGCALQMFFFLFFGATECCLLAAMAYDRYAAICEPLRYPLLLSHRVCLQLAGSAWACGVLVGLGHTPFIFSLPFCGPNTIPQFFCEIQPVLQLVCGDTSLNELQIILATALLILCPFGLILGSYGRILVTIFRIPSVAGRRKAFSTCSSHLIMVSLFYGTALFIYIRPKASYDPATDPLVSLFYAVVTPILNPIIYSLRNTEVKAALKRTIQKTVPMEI
Outline: as §1

OR10D3 (Homo sapiens) = target: T9, OR10D3 (Homo sapiens) (UniProt Q8NH80)
T9 sequence (whole entry): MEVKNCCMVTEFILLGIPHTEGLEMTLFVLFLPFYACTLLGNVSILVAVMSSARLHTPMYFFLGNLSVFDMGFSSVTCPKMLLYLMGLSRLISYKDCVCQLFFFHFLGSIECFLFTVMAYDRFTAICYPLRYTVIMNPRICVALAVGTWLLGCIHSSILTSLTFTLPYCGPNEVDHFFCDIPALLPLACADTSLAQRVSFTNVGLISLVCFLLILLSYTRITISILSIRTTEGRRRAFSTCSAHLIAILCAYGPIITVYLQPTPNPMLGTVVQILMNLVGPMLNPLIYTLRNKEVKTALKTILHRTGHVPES
Outline: as §1

Measured: odorant receptor agonist call;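 further: active if original authors judged signal statistically different from baseline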

CCCCCC(S)C(C)CO (centres undefined)
inactive: all assays above
